Data set [1] can be described thus: compound was evaluated for reverse occurs for the rate constant(log K-1) at pH 3.0. The class given is ADME. To be noted: buffer. The procedure, abridged:
(§1)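 Transfer rate constants were measured in a triphasic water/octanol/water system (Kochi's flask). Compound in 40 mL of 0.06 mol L-1 phosphate buffer sat in compartment A, and 40 mL of the same buffer at the same pH sat in compartment B. 80 mL octanol was layered over both compartments.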

Data set [2] is described as follows: compound was evaluated for reverse occurs for the rate constant(log K-1) at pH 7.4. The class given is ADME. To be noted: buffer. A digest of the protocol: as §1
The nature of data set [3]: compound was evaluated for reverse occurs for the rate constant(log K-1) at pH 1.0. The class given is ADME. To be noted: buffer. A digest of the protocol: as §1
Data set [4] in a line: compound was evaluated for rate constant of transfer (log K1) at pH 1.0. The format is ADME. The procedure, abridged: as §1
Data set [5] in a line: compound was evaluated for rate constant of transfer (log K1) at pH 3.0. The format is ADME. The procedure, abridged:
as §1

Data set [6] is described as follows: compound was evaluated for rate constant of transfer (log K1) at pH 7.4. The format is ADME. A digest of the protocol: as §1
Data set [7] can be described thus: (§2) Partition coefficient (logD3.0). The class given is physicochemical. The following applies: octanol/water, pH 3.
A short description of data set [8]: Partition coefficient (logD1.0). The class given is physicochemical. The following applies: octanol/water, pH 1. A digest of the protocol:
(§3)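 log D measured in n-octanol/aqueous phosphate buffer (0.02 mol L-1) by centrifugal partition chromatography in a multilayer coil separator–extractor at room temperature. UV detection was at the pH-dependent λmax. log D was computed from solute and solvent-front retention times, flow rate and column capacity. t0 came from K2Cr2O7 (pH > 4.5), CoCl2 (acidic pH) or biphenyl.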

The nature of data set [9]: compound were evaluated for rate constant of transfer (log K1) at pH 7.4. The class given is ADME. The procedure, abridged:
as §1

A short description of data set [10]: Partition coefficient (logD1.5). The following applies: octanol/water, pH 1.5.
A short description of data set [11]: as §2. To be noted: octanol/water, pH 3.
Data set [12] in a line: Partition coefficient (logD6.8). The following applies: octanol/water, pH 6.8.
The nature of data set [13]: Partition coefficient (logD9.4). To be noted: octanol/water, pH 9.4.
Data set [14] is described as follows: Pharmacokinetic parameter :drug bound to plasma was reported. The format is ADME, cell-free.
A short description of data set [15]: Pharmacokinetic parameter :volume apparent of distribution was reported. The format is ADME, organism-based. The following applies: in vivo.
Data set [16] can be described thus: Pharmacokinetic parameter :half life in humans was reported. The class given is ADME, organism-based. The following applies: human, in vivo; read-out: T1/2 beta (converted).
Data set [17] is described as follows: compound was evaluated for saturable association constant (nKa) of isolated serum protein LDL.
Data set [18] in a line: compound was evaluated for saturable association constant (nKa) of isolated serum protein VLDL.
Data set [19] is described as follows: Partition coefficient between dodecane and water (logDdod7.4). The format is physicochemical. To be noted: pH 7.4.
Data set [20] in a line: (§4) Partition coefficient (logD7.4). The format is physicochemical. To be noted: octanol/water, pH 7.4.
Data set [21] in a line: Lipophilicity parameter log Poct N. The following applies: octanol/water.
Data set [22] in a line: Lipophilicity parameter log Pdod N. The class given is physicochemical. The following applies: dodecane/water.
A short description of data set [23]: compound was evaluated for reverse occurs for the rate constant(log K-1) at pH 4.6. The format is ADME. To be noted: buffer. The procedure, abridged: as §1
Data set [24] in a line: compound was evaluated for reverse occurs for the rate constant(log K-1) at pH 8.8. The class given is ADME. To be noted: buffer. The procedure, abridged: as §1
A short description of data set [25]: compound was evaluated for rate constant of transfer (log K1) at pH 8.8. The format is ADME. A digest of the protocol:
as §1

A short description of data set [26]: Partition coefficient (logD4.6). The format is physicochemical. To be noted: octanol/water, pH 4.6. A digest of the protocol:
as §3

Data set [27] is described as follows: compound was evaluated for rate constant of transfer (log K1) at pH 4.6. The format is ADME. The procedure, abridged:
as §1

The nature of data set [28]: as §4. The class given is physicochemical. To be noted: octanol/water, pH 7.4. The procedure, abridged: as §3
The source holds these as a separate data set.

This note sets out measurements from ChEMBL document CHEMBL1131523 (J Med Chem, 1998).

The structures appear in SMILES notation. Peptide text beside a SMILES is read from it.

On to `CN(C(=O)C1=C(O)c2ccccc2S(=O)(=O)N1C)c1ccccn1`, for which the “Log K-1” value in data set [1] is listed as -1.63; in data set [2] it was -1.73; in data set [3], -1.69. The “Log K1” value in [4] is on record as -1.51; in data set [5] it was -1.19; in data set [6] it was -1.22. In addition, the logD (usually the decadic logarithm of the distribution of all forms, ionised or not, between an organic phase and buffer at a given pH) was 0.14 in [7], 0.14 in data set [7] (read-out: logD) and -0.12 in data set [8].
Take `COC1=C(C(=O)Nc2ccccn2)N(C)S(=O)(=O)c2ccccc21`: the “Log K-1” value in data set [3] is on record as -1.69. Further, in data set [4], the “Log K1” value is recorded as -1.32. The log distribution coefficient (logD) in data set [7] (read-out: logD) is 0.07.
Turning to `CC(C)C[C@H](N)C(=O)N[C@@H](Cc1ccccc1)C(=O)O` (H-Leu-Phe-OH), the “Log K-1” value in data set [2] is -1.77. Moreover, in [6], the “Log K1” value is listed as -2.55.
As to `N[C@@H](Cc1ccccc1)C(=O)N[C@@H](Cc1ccccc1)C(=O)O` (H-Phe-Phe-OH), the “Log K-1” value in data set [2] is -1.57. For the same molecule, the pH-dependent lipophilicity (logD) in [7] (read-out: logD) was -1.02. For the same molecule, the “Log K1” value in data set [9] is recorded as -2.29.
As for `N[C@@H](Cc1c[nH]c2ccccc12)C(=O)N[C@@H](Cc1ccccc1)C(=O)O` (H-Trp-Phe-OH), the “Log K-1” value in data set [2] is given as -1.74. For the same molecule, the “Log K1” value in [6] is -1.94. Further, in data set [7] (read-out: logD), the logD is -0.52.
For `N[C@@H](Cc1c[nH]c2ccccc12)C(=O)N[C@@H](Cc1ccc(O)cc1)C(=O)O` (H-Trp-Tyr-OH), in that order: -1.72, -2.73 and -1.38.
On to `Cc1ccc(/C(=C\CN2CCCC2)c2cccc(/C=C/C(=O)O)n2)cc1` [ACRIVASTINE], for which the logD in [10] is -0.93; in data set [11], -0.48; in [7] (read-out: logD), 0.86; in data set [12], -0.03; in [13] it was 0.24.
As for `COc1ccc(CCN2CCC(Nc3nc4ccccc4n3Cc3ccc(F)cc3)CC2)cc1` [ASTEMIZOLE], the B in data set [14] is reported as 96%. In data set [15], the Vd was 48 L/kg. For the same molecule, in [16], the half-life was 26 h.
With `CN1CCCC(n2nc(Cc3ccc(Cl)cc3)c3ccccc3c2=O)CC1` (stereo unspecified) [AZELASTINE], the Vd in data set [15] worked out at 14.5 L/kg. Besides, in [16], the half-life is 25 h.
Molecule `CN(C)CCC(c1ccc(Br)cc1)c1ccccn1` (stereo unspecified) [BROMPHENIRAMINE] showed a B in [14] of 72%. Besides, in data set [15], the Vd amounted to 10 L/kg. Also, in data set [16], the half-life is 24.9 h.
`CC(C)(C(=O)O)c1ccc(C(=O)CCCN2CCC(OC(c3ccccc3)c3ccccc3)CC2)cc1` [CAREBASTINE] gave a B in data set [14] of 98%. The Vd in data set [15] is 2.4 L/kg. Besides, in [16], the half-life is 16 h.
In the case of `O=C(O)COCCN1CCN(C(c2ccccc2)c2ccc(Cl)cc2)CC1` (stereo unspecified) [CETIRIZINE], the nKa in data set [17] stood at 2.21 M/M; in [18], 289 M/M.
Regarding `CN(C)CCC(c1ccc(Cl)cc1)c1ccccn1` (stereo unspecified) [CHLORPHENIRAMINE], the B in data set [14] was found to be 72%. Further, in [15], the Vd stood at 5.9 L/kg.
Regarding `CN(C)CCOC(c1ccccc1)c1ccccc1` [DIPHENHYDRAMINE], in [14], the B is recorded as 98%.
For `CC(C)(C(=O)O)c1ccc(C(O)CCCN2CCC(C(O)(c3ccccc3)c3ccccc3)CC2)cc1` (stereo unspecified) [FEXOFENADINE], the B in data set [14] is reported as 65%.
Turning to `OCCOCCN1CCN(C(c2ccccc2)c2ccc(Cl)cc2)CC1` (stereo unspecified) [HYDROXYZINE], the Vd in data set [15] was 30.5 L/kg. For the same molecule, in [16], the half-life is 20 h. For the same molecule, the values for the pH-dependent lipophilicity (logD) in data set [19] and in data set [20] were 0.9 and 3.1, respectively. Also, the log partition coefficient (logP) (commonly the decadic logarithm of the partition coefficient of the neutral form, usually between octanol and water) in data set [21] stood at 3.5. Also, in data set [22], the “Log Pdod N” value is listed as 1.25.
Regarding `CC(CCc1ccccc1)NCC(O)c1ccc(O)c(C(N)=O)c1` (stereo unspecified) [LABETALOL], the “Log K-1” value is reported as -1.58 in data set [23] and -2.22 in data set [24]. Besides, the “Log K1” value in data set [25] was -0.89; in data set [27] it was -2.07. Moreover, the logD is 1.03 in data set [7] (read-out: logD) and -0.8 in [26].
`CCOC(=O)N1CCC(=C2c3ccc(Cl)cc3CCc3cccnc32)CC1` [LORATADINE] had a B in data set [14] of 97%.
Turning to `CNCc1ccccc1` [N-BENZYLMETHYLAMINE], the “Log K-1” value in data set [2] was -1.94. In addition, in [6], the “Log K1” value is given as -0.78. Moreover, the logD in data set [7] (read-out: logD) came out at 0.86.
Take `Oc1ccccc1` [PHENOL]: the “Log K-1” value in [2] is given as -2.5. Further, in data set [6], the “Log K1” value is given as -0.68. Further, the logD in [7] (read-out: logD) came out at 1.54.
With `CN1C(C(=O)Nc2ccccn2)=C(O)c2ccccc2S1(=O)=O` [PIROXICAM], the entries for the “Log K-1” value in [1], in [2] and in [3] were -2.42, -1.75 and -1.93, respectively. The “Log K1” value was -1 in [4], -0.69 in [5] and -1.53 in data set [6]. Also, the results for the log distribution coefficient (logD) in data set [7] (read-out: logD), in [28] and in [8] were 1.43, -0.08 and 0.63, respectively.
As for `c1ccncc1` [PYRIDINE], the “Log K-1” value in data set [2] is -1.7. Besides, the “Log K1” value in [6] was -0.83.
The molecule `CC(C)(C)c1ccc(C(O)CCCN2CCC(C(O)(c3ccccc3)c3ccccc3)CC2)cc1` (stereo unspecified) [TERFENADINE] gave a B in [14] of 98%. The Vd in data set [15] was 2.9 L/kg. Besides, the half-life in data set [16] is 23 h.
In the case of `Cc1ccc(/C(=C\CN2CCCC2)c2ccccn2)cc1` [TRIPROLIDINE], the B in [14] was 90%. The Vd in [15] amounted to 8.7 L/kg. In addition, the half-life in data set [16] was 30 h.
